This is an account of results in ChEMBL document CHEMBL3860041, “Synthesis, biological evaluation and molecular modeling study of some new methoxylated 2-benzylthio-quinazoline-4(3H)-ones as nonclassical antifolates” (Bioorg Med Chem Lett, 2016).

Molecules are shown by their SMILES. Converted amounts (≈) assume the structure as drawn.

Assay [1] concerns Staphylococcus aureus. Briefly: Antimicrobial activity against Staphylococcus aureus IFO 3060 at 200 ug/disc measured after 24 hrs by agar disc-diffusion method. In kind it is functional. To be noted: IFO 3060, 24 h, read-out: DIZ. A general note: A growth-free zone around the sample is the usual read-out of agar diffusion tests.
The subject of a further assay is Candida albicans. Briefly: Antimicrobial activity against Candida albicans IFO 0583 at 200 ug/disc measured after 48 hrs by agar disc-diffusion method. To be noted: IFO 0583, 48 h, read-out: DIZ. The class given is functional.
Assay [2] relates to Staphylococcus aureus. The assay can be described thus: Antimicrobial activity against Staphylococcus aureus IFO 3060 measured after 24 hrs by microdilution method. In kind it is functional. To be noted: IFO 3060, 24 h. A general note: Dilution methods test growth across graded concentrations, often in twofold steps.
The test system of assay [3] is Escherichia coli. Briefly: Antimicrobial activity against Escherichia coli IFO 3301 at 200 ug/disc measured after 24 hrs by agar disc-diffusion method. To be noted: IFO 3301, 24 h, read-out: DIZ. The class given is functional.
The subject of assay [4] is Escherichia coli. The assay can be described thus: microbe, parasite or virus in culture. To be noted: IFO 3301, 24 h.
The next assay has as its system Pseudomonas aeruginosa. Briefly: Antimicrobial activity against Pseudomonas aeruginosa IFO 3448 at 200 ug/disc measured after 24 hrs by agar disc-diffusion method. In kind it is functional. To be noted: IFO 3448, 24 h, read-out: DIZ.
Assay [5] deals with Bacillus subtilis. The assay can be described thus: Antimicrobial activity against Bacillus subtilis IFO 3007 measured after 24 hrs by microdilution method. To be noted: IFO 3007, 24 h. In kind it is functional.
The subject of assay [6] is Bacillus subtilis. Briefly: Antimicrobial activity against Bacillus subtilis IFO 3007 at 200 ug/disc measured after 24 hrs by agar disc-diffusion method. In kind it is functional. To be noted: IFO 3007, 24 h, read-out: DIZ.
A short description of assay [7]: Growth inhibition of human MDA-MB-435 cells at 10 uM after 48 hrs by SRB assay relative to control. In kind it is functional. To be noted: MDA-MB-435, 48 h, read-out: GI. The procedure, abridged: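 NCI 60-cell-line panel, nine tumor subpanels; compounds tested at a single dose of 10 μM in the primary screen.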
For orientation: The SRB assay estimates cell density from bound dye.

With `COc1cc2nc(SCc3cc(OC)c(OC)c(OC)c3)n(Cc3ccccc3)c(=O)c2cc1OC`, the zone of inhibition at 200 µg/disc worked out at 20 mm in the assay with Staphylococcus aureus [1]; 8 mm in the assay on Candida albicans; 16 mm in the assay on Escherichia coli [3]; 8 mm with Pseudomonas aeruginosa; 22 mm with Bacillus subtilis [6]. Moreover, the figures for the MIC with Staphylococcus aureus [2], in the assay with Escherichia coli [4] and in the assay with Bacillus subtilis [5] were 4 µg/mL (≈ 7.86 µM), 8 µg/mL (≈ 15.7 µM) and 4 µg/mL (≈ 7.86 µM), respectively.

Take `COc1cc(CSc2nc3ccc(Cl)cc3c(=O)n2Cc2ccccc2)cc(OC)c1OC`: the inhibition of growth at 10 µM in assay [7] is 98.2%.

As to `COc1ccc(-n2c(SCc3cc(OC)c(OC)c(OC)c3)nc3ccc(Cl)cc3c2=O)cc1`, in [7], the inhibition of growth at 10 µM is 12.4%.

Take `COc1cc2nc(SCc3cc(OC)c(OC)c(OC)c3)n(-c3ccccc3OC)c(=O)c2cc1OC`: the inhibition of growth at 10 µM in assay [7] was found to be 100%.

As to `COc1ccc(CSc2nc3cc(OC)c(OC)cc3c(=O)n2-c2ccc(OC)cc2OC)cc1`, the inhibition of growth at 10 µM in assay [7] is 38%.

For the molecule `COc1cc(CSc2nc3ccc(Cl)cc3c(=O)n2-c2ccccc2)cc(OC)c1OC`, the zone of inhibition at 200 µg/disc in the assay on Staphylococcus aureus [1] is 17 mm; in the assay on Candida albicans, 8 mm; in the assay on Escherichia coli [3], 16 mm; with Pseudomonas aeruginosa, 8 mm; with Bacillus subtilis [6], 20 mm. Further, the results for the MIC against Staphylococcus aureus [2], with Escherichia coli [4] and in the assay with Bacillus subtilis [5] were 8 µg/mL (≈ 17.1 µM), 8 µg/mL (≈ 17.1 µM) and 4 µg/mL (≈ 8.53 µM), respectively. Moreover, the inhibition of growth at 10 µM in assay [7] was 75.6%.
